Source: PubChem BioAssay AID652075 (The Scripps Research Institute Molecular Screening Center, 2013)
The source made the active and inactive calls.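 The calls were made as follows: active = hERG binding inhibition of 50% or more, or stimulation of 50% or more, shown as inhibition of -50% or lower; inactive = the rest.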

Biological target: Voltage-gated inwardly rectifying potassium channel KCNH2 (Homo sapiens) (UniProt Q12809)
Assay: hERG radioligand binding displacement, late-stage follow-up, counter-screen for OPRK1 antagonist project, biochemical, radiometric (AID 652075)
Settings: CEREP, at 10 µM, hits give high values
Outline: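 Material: hERG radioligand binding / Probe or stimulus: radiolabelled ligand, excess unlabelled ligand for nonspecific binding / Compound dosing: 10 µM single dose / Detection: radioligand binding / Read-out: % inhibition of control specific binding / Control set: nonspecific binding with excess unlabelled ligand / Repeats: duplicate measurements per compound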

Chain of Voltage-gated inwardly rectifying potassium channel KCNH2 (Homo sapiens) (Q12809 whole entry, looked up): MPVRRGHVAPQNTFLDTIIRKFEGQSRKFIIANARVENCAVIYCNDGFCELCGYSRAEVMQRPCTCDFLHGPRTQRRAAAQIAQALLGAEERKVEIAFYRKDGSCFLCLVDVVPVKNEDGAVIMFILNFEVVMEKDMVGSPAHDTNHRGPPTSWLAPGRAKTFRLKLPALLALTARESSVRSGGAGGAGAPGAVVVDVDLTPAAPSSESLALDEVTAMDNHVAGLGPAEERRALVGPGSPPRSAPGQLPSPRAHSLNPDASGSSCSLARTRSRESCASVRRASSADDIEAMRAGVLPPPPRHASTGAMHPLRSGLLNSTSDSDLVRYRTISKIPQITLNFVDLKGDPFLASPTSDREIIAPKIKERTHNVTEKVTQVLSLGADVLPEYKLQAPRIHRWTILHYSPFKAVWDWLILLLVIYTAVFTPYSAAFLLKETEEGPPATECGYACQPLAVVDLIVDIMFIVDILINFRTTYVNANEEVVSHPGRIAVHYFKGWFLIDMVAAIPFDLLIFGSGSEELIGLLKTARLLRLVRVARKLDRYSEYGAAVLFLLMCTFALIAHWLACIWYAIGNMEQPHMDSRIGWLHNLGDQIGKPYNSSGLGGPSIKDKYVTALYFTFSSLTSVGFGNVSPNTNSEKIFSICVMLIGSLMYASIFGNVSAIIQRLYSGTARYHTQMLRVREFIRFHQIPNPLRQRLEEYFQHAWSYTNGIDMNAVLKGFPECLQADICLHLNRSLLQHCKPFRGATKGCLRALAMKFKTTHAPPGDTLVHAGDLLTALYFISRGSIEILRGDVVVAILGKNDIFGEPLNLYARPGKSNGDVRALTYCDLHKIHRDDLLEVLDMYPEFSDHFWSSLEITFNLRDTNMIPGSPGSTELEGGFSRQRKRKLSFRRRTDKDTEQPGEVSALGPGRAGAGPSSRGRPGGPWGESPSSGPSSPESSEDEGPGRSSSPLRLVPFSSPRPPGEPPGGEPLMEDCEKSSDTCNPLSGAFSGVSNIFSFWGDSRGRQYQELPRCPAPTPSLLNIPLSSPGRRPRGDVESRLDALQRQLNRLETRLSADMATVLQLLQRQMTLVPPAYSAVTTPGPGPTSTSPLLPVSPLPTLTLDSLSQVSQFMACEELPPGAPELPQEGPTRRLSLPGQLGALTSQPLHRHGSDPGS

**Q.** Which inhibition does the source give for `COC(=O)c1cc(Br)cnc1N1CCC(NC2CCCCC2)C(O)C1` (stereo unspecified) here?
**A.** 39.3% (inactive)
